Compounds with a hit are over-represented: about 3.5% of the library has one in this group of screens.
MrgX1 agonist – agonists of human MrgX1 receptor, primary screen, HEK293 cells, Fluo-4 calcium flux | actives 0.44% (n = 310,000) | B-score at 10 µM | Fluo-4 calcium fluorescence, agonist mode; hits give high values;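 active means calcium response B-score plate-corrected fluorescence ratio at least 3 library SD, with starting fluorescence B-score inside 5 SD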
Target sequence (Q96LB2 whole entry, looked up): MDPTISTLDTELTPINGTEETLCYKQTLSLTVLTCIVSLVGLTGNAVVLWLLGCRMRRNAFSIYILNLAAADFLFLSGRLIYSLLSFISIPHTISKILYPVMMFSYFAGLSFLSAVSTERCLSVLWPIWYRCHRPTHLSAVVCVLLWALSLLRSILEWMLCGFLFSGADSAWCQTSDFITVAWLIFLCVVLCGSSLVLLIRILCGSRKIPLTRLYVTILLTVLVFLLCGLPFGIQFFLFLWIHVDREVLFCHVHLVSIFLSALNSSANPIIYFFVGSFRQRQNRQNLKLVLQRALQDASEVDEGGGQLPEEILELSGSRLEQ
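Test system: HEK293 cells stably expressing human MrgX1 receptor; Input: fifteen thousand cells per well; Dosing: compound delivered in addition one of three; Schedule: overnight seeding, then 1 h dark dye loading; Technique: Fluo-4 NW calcium fluorescence; Measure: B-scored fluorescence response ratio; Controls: positive and negative controls per plate.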
MrgX1 allo act – positive allosteric modulators of MrgX1, primary screen, HEK293 cells, Fluo-4 calcium flux; Mas-related G-protein coupled receptor member X1 (Homo sapiens), Q96LB2; FDSS; hits give high values; B-score at 10 µM; actives 0.63% (n = 310,000); AID 588675, 2011;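 active means plate-corrected calcium response at least 3 library SD above typical, normal starting fluorescence, not activating the receptor alone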;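 further: compound read alongside a low EC10 to EC30 dose of BAM8-22 agonist; peak minus trough fluorescence over baseline measured at the second addition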
RGS4 act – RGS4 potentiators or activators, primary screen, cell-based, HEK293 M3R inducible RGS4, calcium flux. carbachol calcium flux Fluo4; hits give low values. B-score at 10 µM. actives 0.92% (n = 310,000);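 active means B-score of the integrated calcium signal more than 4 SD below the library mean, with starting fluorescence not abnormally high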;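 further: negative B-score means reduced calcium response which marks RGS4 activation or potentiation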
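test system = HEK293 cells with stable M3R and inducible RGS4 | schedule = recording 10 s baseline at 1 Hz, 100 s post-agonist | technique = Fluo4-AM (2 µM) calcium-flux fluorescence, kinetic read | measure = Agonist-evoked peak-minus-minimum fluorescence over baseline, integrated ratio, B score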
RGS4 block – RGS4 inhibitors, primary screen, cell-based, HEK293 M3R inducible RGS4, calcium flux | Regulator of G-protein signaling 4 (Homo sapiens), P49798 | Fluo-4 calcium flux; hits give high values; triggered by carbachol at its EC20 | B-score at 10 µM | actives 0.45% (n = 310,000) | AID 463165, 2010;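 active means B-score, a plate-corrected calcium signal, over three deviations above library mean, with baseline fluorescence within five deviations of library mean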;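 further: RGS4 expression induced by doxycycline in cells with stable M3 receptor; B-score is computed from the integrated fluorescence ratio over baseline after carbachol; higher B-score means a larger calcium signal and so more RGS4 inhibition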
Target sequence (P49798 whole entry, looked up): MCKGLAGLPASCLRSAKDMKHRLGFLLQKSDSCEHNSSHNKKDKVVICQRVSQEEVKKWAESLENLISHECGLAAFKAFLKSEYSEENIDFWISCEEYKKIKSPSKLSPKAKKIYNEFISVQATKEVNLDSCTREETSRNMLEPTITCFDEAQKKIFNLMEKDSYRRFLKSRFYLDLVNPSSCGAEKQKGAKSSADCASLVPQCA
MrgX1 antagonist – antagonists of human MrgX1 receptor, primary screen, HEK293 cells, Fluo-4 calcium flux; actives 1.3% (n = 310,000); BAM8-22 antagonism; hits give low values; B-score at 10 µM; Mas-related G-protein coupled receptor member X1 (Homo sapiens), Q96LB2;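 active means calcium-response B-score plate-corrected more than 3 library SD below zero, starting fluorescence within 5 deviations, no agonist response on first addition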;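 further: peak minus trough fluorescence over baseline after final BAM8-22 challenge near maximal dose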
* marks the source's active call; other numbers are inactive results; i = inactive; x = not tested or not shown.

SMILES	MrgX1 agonist	MrgX1 allo act	RGS4 act	RGS4 block	MrgX1 antagonist
CC(C)(C)c1cc(/C=N/NC(=O)C[n+]2ccccc2)cc(C(C)(C)C)c1O	i	i	-7*	i	i
Cc1c(N=Cc2c(O)n(C)c(=O)c3ccccc23)c(=O)n(-c2ccccc2)n1C	i	i	-7.2*	i	i
O=C(NNC(=O)c1ccccc1Cl)c1cc2cc(OC(F)(F)F)ccc2[nH]1	i	7.5*	i	i	i
O=C1CCCC(O)=C1Sc1ccccc1C(=O)O	i	i	i	i	i
CCOc1ccc(NC(=O)CN(C)C(=O)c2cc(-c3ccc(OC)cc3)nc3ccccc23)cc1OCC	i	i	-8*	i	i
CN1CCCN(C(=O)c2cc(-c3ccc(Cl)c(Cl)c3Cl)nc3ccccc23)CC1	41*	i	i	i	i
N=C1S/C(=C\c2ccco2)C(=O)N1c1nccs1	48*	i	i	i	i
NC(N)=N/N=C/c1ccc2cccc(OCc3ccccc3)c2n1	i	i	i	i	-5.3*
CCN1CCCC1CNCc1cccc(OC)c1OCc1ccc(F)cc1 (configuration not stated)	i	i	i	i	i
O=C(NCCCN1CCOCC1)c1cccc(S(=O)(=O)Nc2ccccc2Cl)c1	i	i	i	i	i
CC(=O)NC(c1cccc([N+](=O)[O-])c1)c1c(OC(C)=O)ccc2ccccc12 (configuration not stated)	i	i	i	i	i
OC(c1cc(-c2ccc(C(F)(F)F)cc2)nc(C(F)(F)F)c1)C1CCCCN1 (configuration not stated)	i	i	-7.8*	i	-5.4*
COc1ccc(NC(=S)N(CCCOC(C)C)C2CCN(C(C)=O)CC2)cc1Cl	i	i	i	i	i
COc1ccc(S(=O)(=O)N2CCc3ccccc32)cc1C(=O)OCC(=O)c1c(N)n(C)c(=O)n(C)c1=O	i	i	-9.6*	i	i
COc1cccc(C(=O)NCCNC(=O)c2ccc(C)nc2)c1	i	i	i	i	i
Cc1ccsc1C(=O)N1CCc2ccccc2C1	i	i	i	i	i
Cc1cccc(C(=O)N2CCN=C2SCc2ccc([N+](=O)[O-])cc2)c1	i	i	-8.6*	i	i
Cc1ccc(-n2c(SCC(N)=O)nnc2-c2ccc(S(=O)(=O)N3CCCCC3)cc2)c(C)c1	i	i	-7.1*	i	i
C[N+]1(CC(=O)OC2CCCCCCCCCCC2)CCCC1	i	i	-7.2*	i	i
CCc1nc(SCC(=O)c2ccccc2)c2c(=O)n(C)c(=O)n(C)c2n1	i	i	i	i	i
COc1ccc(-c2csc(NC(=O)CN3C(=O)C4CC=CCC4C3=O)n2)cc1OC (configuration not stated)	48*	i	i	i	i
COc1ccccc1OCC(=O)OCC(=O)Nc1sccc1C(N)=O	i	i	i	i	i
Cc1cc(C)cc(OCc2nnc(N)s2)c1	i	i	i	i	i
Cc1ccc(N2CCN(S(=O)(=O)c3ccc4c(c3)n(C)c(=O)c(=O)n4C)CC2C)cc1 (configuration not stated)	i	i	i	i	i
COC(=O)[C@@H]1C(c2c(OC)cc(OC)cc2OC)=NO[C@H]1C(=O)OC	i	i	i	i	-6.2*
SMILES	MrgX1 agonist	MrgX1 allo act	RGS4 act	RGS4 block	MrgX1 antagonist
CCOc1ccc(C(C)=O)cc1Cc1c(O)nc(N)[nH]c1=O	i	i	i	i	-5.2*
Cc1ccc(C2CC2c2n[nH]c(=S)n2-c2ccc(Cl)cc2)cc1 (configuration not stated)	i	i	i	i	i
COc1ccc(CNC(=O)C2CCN(S(=O)(=O)c3ccc4c(c3)CC(C)N4C(=O)C3CC3)CC2)cc1 (configuration not stated)	i	i	i	i	i
Cn1c(=O)c(NCCO)c2c3c(cccc31)C(=O)c1ccccc1-2	i	i	-12*	i	i
CCc1ccc2nc(N(CCCN(C)C)C(=O)c3ccc(C(=O)c4ccccc4)cc3)sc2c1	i	i	-8.1*	i	i
CCOc1cc(/C=C2\CN(C)C/C(=C\c3ccc(O)c(OCC)c3)C2=O)ccc1O	i	i	i	i	i
COc1cc(/C=C2/C(=O)N(c3ccc(Br)cc3)N=C2C)cc([N+](=O)[O-])c1O	i	i	i	i	i
CCOc1ccc(S(=O)(=O)N2CCN(Cc3ccc4c(c3)OCO4)CC2)cc1Cl	i	i	i	i	i
COc1ccc2cc(/C=C3\SC(=S)NC3=O)c(N3CCOCC3)nc2c1	i	i	i	i	-6.9*
CCOC(=O)c1ccc(CNCc2ccc(Br)cc2)cc1	i	i	i	i	i
Cc1ccsc1/C=N/NC(=O)c1nnn(-c2nonc2N)c1CN(C)c1ccccc1	i	i	i	i	i
CN=c1scc(-c2cccs2)n1/N=C/c1ccc(O)c(O)c1O	i	14*	i	i	i
Cc1cccc(C)c1NC(=O)CS(=O)CC(=O)NCC1OCCc2ccccc21 (configuration not stated)	i	i	i	i	-4.8*
CC(=O)Nc1ccc(C(=O)NCC(=O)OCc2c(F)cccc2Cl)cc1	i	i	i	i	i
Cc1ccc(CCN2CC(C(=O)NCCCOC(C)C)CC2=O)cc1 (configuration not stated)	i	i	i	i	-4.5*
O=C(Nc1ccc(F)cc1Cl)C1CCN(C(=O)Nc2ccccc2)CC1	i	i	i	i	i
CC(=O)c1ccc(NC(=O)CC(C)S(=O)(=O)c2ccc3c(c2)CCN3C(C)=O)cc1 (configuration not stated)	i	i	i	i	i
CCn1c(C)cc(/C=C2/SC(=S)N(CC(=O)O)C2=O)c1C	i	17*	i	i	i
C/C(CC(=O)Nc1ccc(Cl)cc1Cl)=N\NC(=O)C(=O)N1CCCC1	i	i	i	i	i
Cc1cc(C2=NNC(=NCCc3ccccc3)SC2)c(C)n1CC1CCCO1 (configuration not stated)	45*	i	i	i	i
CCNc1nc(NCC)nc(NS(=O)(=O)c2ccc(N)cc2)n1	i	i	i	i	i
COC(=O)/C=C1\OC(c2ccccc2)=CC1=O	i	i	i	26*	i

From PubChem
